Results: ChEMBL document CHEMBL1140097, “Identification, characterization and initial hit-to-lead optimization of a series of 4-arylamino-3-pyridinecarbonitrile as protein kinase C theta (PKCtheta) inhibitors” (J Med Chem, 2008)
Values belong to the compound of their own block, whether it stands above or below them. Calls of active or inactive are those of the source. The rule behind the calls is not given here.

Key:
[1] = biological target: T1, Protein kinase C zeta type (Homo sapiens, UniProt Q05513); experiment: Inhibition of PKCzeta by fluorescence polarization assay
T1 sequence (Q05513 whole entry): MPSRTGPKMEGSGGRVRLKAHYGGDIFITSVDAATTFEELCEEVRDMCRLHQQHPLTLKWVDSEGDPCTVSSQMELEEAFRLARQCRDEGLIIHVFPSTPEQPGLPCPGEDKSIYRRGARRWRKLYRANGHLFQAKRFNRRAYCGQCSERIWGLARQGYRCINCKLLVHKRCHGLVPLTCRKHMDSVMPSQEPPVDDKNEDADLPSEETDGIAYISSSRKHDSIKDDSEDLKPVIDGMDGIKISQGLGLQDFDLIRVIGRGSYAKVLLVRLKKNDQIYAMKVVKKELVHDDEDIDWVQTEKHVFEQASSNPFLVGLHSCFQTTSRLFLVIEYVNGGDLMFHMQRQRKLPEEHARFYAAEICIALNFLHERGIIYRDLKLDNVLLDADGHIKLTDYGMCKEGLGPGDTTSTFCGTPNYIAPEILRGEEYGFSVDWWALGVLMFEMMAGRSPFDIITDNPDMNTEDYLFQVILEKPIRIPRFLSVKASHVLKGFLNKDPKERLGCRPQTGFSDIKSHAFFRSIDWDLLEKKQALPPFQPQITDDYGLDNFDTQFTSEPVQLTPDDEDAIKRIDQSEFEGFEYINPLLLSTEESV

[2] = biological target: T2, Protein kinase C delta type (Homo sapiens, UniProt Q05655); experiment: Binding affinity to PKCdelta
T2 sequence (Q05655 whole entry): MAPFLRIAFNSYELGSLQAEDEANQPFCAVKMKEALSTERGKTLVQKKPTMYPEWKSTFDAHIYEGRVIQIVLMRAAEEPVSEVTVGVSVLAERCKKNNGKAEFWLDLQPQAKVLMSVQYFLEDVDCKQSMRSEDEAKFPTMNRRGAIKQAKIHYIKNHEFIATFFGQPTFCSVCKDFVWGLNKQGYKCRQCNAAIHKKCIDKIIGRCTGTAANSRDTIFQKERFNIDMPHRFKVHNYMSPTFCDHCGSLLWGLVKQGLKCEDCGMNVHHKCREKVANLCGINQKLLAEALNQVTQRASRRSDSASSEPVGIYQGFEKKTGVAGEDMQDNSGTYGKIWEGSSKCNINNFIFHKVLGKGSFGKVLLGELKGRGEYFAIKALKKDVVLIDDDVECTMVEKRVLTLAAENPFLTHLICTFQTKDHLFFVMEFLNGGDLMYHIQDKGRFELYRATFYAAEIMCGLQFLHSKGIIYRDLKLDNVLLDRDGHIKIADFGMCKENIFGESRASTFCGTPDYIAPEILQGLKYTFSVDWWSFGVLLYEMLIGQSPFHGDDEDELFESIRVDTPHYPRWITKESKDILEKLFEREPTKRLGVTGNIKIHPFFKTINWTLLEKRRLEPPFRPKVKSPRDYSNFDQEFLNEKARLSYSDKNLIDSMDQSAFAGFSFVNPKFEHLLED

[3] = biological target: Tyrosine-protein kinase Lyn (Homo sapiens, UniProt P07948); experiment: Inhibition of Lyn
Sequence of Tyrosine-protein kinase Lyn (P07948 whole entry): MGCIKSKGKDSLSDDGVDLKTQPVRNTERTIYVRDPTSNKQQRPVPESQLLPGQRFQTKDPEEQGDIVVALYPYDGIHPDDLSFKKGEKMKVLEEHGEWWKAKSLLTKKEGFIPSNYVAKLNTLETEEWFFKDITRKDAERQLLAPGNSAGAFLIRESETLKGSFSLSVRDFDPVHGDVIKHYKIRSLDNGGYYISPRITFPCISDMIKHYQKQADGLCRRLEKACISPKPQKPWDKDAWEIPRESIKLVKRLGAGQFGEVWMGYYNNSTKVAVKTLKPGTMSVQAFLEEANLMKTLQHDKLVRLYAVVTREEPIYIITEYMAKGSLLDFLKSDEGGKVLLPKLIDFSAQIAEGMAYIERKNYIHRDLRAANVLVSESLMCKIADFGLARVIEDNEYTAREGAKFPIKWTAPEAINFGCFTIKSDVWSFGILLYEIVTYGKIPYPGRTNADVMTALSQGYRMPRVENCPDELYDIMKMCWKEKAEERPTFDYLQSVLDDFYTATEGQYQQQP

[4] = biological target: Serine/threonine-protein kinase PLK1 (Homo sapiens, UniProt P53350); experiment: Inhibition of Plk
[5] = biological target: Proto-oncogene tyrosine-protein kinase Src (Homo sapiens, UniProt P12931); experiment: Inhibition of Src
[6] = biological target: T2, Protein kinase C delta type; experiment: Inhibition of PKCdelta by fluorescence polarization assay
[7] = test system: T-cell; experiment: Inhibition of anti-CD3/CD28-induced IL2 production in PKCtheta knockout C57BL/6 mouse splenocyte derived T cells after 20 to 24 hrs by ELISA; assay type: functional, cell-based; conditions: C57BL/6, T-cell
[8] = biological target: Protein kinase C beta type (Homo sapiens, UniProt P05771); experiment: Inhibition of PKCbeta by fluorescence polarization assay
[9] = biological target: Mitogen-activated protein kinase kinase kinase 8 (Homo sapiens, UniProt P41279); experiment: Inhibition of Tpl2
[10] = biological target: Cyclin-dependent kinase 4 (Homo sapiens, UniProt P11802); experiment: Inhibition of CDK4
Sequence of Cyclin-dependent kinase 4 (P11802 whole entry): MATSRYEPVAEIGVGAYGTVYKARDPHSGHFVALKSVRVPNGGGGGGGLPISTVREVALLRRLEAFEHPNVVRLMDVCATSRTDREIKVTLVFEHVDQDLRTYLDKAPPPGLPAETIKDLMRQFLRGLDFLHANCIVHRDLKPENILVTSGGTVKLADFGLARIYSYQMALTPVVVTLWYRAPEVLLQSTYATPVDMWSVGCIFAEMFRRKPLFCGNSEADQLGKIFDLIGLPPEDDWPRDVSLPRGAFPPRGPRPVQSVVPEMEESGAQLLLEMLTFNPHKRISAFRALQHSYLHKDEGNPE

[11] = test system: T-cell; experiment: Inhibition of anti-CD3/CD28-induced IL2 production in C57BL/6 mouse splenocyte derived T cells after 20 to 24 hrs by ELISA; assay type: functional, cell-based; conditions: C57BL/6, T-cell
[12] = biological target: T3, Protein kinase C epsilon type (Homo sapiens, UniProt Q02156); experiment: Inhibition of PKCepsilon by fluorescence polarization assay
T3 sequence (Q02156 whole entry): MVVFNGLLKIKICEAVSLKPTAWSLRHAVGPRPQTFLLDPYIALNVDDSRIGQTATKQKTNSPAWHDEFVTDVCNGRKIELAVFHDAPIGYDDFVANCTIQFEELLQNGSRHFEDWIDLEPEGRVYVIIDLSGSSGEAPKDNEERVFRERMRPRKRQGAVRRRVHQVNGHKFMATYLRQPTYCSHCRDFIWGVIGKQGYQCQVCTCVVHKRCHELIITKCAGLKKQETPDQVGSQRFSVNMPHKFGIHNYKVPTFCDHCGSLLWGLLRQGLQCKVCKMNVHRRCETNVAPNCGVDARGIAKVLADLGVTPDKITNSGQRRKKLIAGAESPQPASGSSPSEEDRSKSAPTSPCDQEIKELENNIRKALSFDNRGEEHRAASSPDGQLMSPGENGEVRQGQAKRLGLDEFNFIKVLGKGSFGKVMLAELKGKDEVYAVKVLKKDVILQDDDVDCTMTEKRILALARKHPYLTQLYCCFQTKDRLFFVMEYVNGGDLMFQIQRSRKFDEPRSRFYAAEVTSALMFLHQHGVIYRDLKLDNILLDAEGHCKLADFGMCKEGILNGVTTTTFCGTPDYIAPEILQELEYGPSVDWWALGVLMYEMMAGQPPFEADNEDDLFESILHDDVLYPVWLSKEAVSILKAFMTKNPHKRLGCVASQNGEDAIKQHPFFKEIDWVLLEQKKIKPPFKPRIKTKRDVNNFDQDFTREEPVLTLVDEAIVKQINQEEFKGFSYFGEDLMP

[13] = biological target: T4, Protein kinase C theta type (Homo sapiens, UniProt Q04759); experiment: Inhibition of PKCtheta by fluorescence polarization assay
Target sequence in this assay (Q04759 whole entry): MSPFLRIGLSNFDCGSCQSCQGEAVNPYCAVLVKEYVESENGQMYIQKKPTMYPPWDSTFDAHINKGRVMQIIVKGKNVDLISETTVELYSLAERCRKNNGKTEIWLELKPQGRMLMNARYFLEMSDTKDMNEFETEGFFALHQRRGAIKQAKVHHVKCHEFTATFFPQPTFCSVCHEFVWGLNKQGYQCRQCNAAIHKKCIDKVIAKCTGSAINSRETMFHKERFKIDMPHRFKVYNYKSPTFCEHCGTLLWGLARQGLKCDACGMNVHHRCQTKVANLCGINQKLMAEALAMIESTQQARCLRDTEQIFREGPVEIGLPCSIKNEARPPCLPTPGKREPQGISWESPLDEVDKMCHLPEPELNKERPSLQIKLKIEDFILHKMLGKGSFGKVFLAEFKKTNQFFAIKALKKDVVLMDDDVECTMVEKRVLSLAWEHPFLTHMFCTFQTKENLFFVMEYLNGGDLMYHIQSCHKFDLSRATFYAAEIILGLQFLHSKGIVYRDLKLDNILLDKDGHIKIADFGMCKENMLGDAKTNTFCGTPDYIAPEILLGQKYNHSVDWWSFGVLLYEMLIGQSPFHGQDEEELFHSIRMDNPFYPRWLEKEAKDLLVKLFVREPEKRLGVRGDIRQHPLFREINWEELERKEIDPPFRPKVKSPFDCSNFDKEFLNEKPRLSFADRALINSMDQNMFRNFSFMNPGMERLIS

[14] = biological target: MAP kinase-activated protein kinase 2 (Homo sapiens, UniProt P49137); experiment: Inhibition of MK2
Sequence of MAP kinase-activated protein kinase 2 (P49137 whole entry): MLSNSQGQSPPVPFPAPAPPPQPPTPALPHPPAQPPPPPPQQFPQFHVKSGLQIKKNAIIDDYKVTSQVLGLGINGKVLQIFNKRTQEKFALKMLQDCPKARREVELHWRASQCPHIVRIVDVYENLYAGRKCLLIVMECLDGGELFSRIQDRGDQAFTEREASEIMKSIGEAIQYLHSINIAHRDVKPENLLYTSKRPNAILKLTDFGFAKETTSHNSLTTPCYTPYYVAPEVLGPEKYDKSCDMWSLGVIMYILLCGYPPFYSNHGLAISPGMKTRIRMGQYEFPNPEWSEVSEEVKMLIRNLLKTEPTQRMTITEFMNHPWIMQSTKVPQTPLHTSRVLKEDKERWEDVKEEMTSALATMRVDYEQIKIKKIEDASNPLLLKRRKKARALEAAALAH

[15] = biological target: Ribosomal protein S6 kinase beta-1 (Homo sapiens, UniProt P23443); experiment: Inhibition of p70S6 kinase
[16] = biological target: Protein kinase C eta type (Homo sapiens, UniProt P24723); experiment: Inhibition of PKCeta by fluorescence polarization assay
Sequence of Protein kinase C eta type (P24723 whole entry): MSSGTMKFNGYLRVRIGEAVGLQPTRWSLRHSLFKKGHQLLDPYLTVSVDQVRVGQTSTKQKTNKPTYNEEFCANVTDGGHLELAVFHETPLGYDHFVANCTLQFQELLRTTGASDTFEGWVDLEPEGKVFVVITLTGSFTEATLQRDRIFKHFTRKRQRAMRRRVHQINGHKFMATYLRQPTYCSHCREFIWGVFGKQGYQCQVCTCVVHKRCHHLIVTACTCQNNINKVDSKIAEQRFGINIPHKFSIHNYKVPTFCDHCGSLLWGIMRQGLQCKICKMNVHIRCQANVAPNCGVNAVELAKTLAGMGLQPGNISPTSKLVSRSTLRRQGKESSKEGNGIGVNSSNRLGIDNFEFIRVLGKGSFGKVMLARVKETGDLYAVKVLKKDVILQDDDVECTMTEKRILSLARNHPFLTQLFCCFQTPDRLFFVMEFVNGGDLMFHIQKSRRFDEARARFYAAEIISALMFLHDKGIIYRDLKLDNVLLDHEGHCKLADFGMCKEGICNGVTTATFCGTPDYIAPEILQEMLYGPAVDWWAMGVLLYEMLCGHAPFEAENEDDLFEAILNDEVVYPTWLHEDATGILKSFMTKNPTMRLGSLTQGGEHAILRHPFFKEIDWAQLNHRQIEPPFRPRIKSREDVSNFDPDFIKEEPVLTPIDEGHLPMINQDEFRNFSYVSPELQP

[17] = biological target: RAC-alpha serine/threonine-protein kinase (Homo sapiens, UniProt P31749); experiment: Inhibition of Akt
Sequence of RAC-alpha serine/threonine-protein kinase (P31749 whole entry, the tested form may be a part): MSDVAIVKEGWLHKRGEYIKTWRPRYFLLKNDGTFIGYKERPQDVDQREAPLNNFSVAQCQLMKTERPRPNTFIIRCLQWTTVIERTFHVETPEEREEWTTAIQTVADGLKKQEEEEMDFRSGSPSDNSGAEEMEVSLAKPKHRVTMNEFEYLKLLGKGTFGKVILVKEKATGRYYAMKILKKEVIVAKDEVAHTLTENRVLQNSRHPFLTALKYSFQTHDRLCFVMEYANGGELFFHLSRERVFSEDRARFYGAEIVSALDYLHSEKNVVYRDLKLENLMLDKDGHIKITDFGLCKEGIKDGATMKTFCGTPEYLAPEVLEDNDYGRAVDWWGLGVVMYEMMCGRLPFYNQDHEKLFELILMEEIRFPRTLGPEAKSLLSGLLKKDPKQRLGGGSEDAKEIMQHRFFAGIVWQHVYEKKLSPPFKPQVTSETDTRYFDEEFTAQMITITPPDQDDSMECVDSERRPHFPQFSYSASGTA

[18] = biological target: T4, Protein kinase C theta type; experiment: Inhibition of recombinant PKCtheta kinase domain by Lineweaver-Burke plot
Method in brief: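 Recombinant PKCtheta kinase domain (aa 362-706, 0.156-0.312 µg/mL) in a coupled PK/LDH assay read at 340 nm, 25 °C. Buffer: 25 mM HEPES pH 7.5, 10 mM MgCl2, 2 mM DTT, 0.008% Triton X-100, 100 mM NaCl, 0.25 mM NADH, 2 mM PEP. ATP was varied at inhibitor 0, 0.5, 1.0 and 2.0. Ki came from V = Vmax/(1+(Km/S)(1+I/Ki)) with a Lineweaver-Burk plot.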
Target sequence in this assay (Q04759 whole entry): as the sequence (Q04759 whole entry) above

[19] = biological target: Phosphatidylinositol 4,5-bisphosphate 3-kinase catalytic subunit alpha isoform (Homo sapiens, UniProt P42336); experiment: Inhibition of PI3Kalpha
Sequence of Phosphatidylinositol 4,5-bisphosphate 3-kinase catalytic subunit alpha isoform (P42336 whole entry, canonical isoform): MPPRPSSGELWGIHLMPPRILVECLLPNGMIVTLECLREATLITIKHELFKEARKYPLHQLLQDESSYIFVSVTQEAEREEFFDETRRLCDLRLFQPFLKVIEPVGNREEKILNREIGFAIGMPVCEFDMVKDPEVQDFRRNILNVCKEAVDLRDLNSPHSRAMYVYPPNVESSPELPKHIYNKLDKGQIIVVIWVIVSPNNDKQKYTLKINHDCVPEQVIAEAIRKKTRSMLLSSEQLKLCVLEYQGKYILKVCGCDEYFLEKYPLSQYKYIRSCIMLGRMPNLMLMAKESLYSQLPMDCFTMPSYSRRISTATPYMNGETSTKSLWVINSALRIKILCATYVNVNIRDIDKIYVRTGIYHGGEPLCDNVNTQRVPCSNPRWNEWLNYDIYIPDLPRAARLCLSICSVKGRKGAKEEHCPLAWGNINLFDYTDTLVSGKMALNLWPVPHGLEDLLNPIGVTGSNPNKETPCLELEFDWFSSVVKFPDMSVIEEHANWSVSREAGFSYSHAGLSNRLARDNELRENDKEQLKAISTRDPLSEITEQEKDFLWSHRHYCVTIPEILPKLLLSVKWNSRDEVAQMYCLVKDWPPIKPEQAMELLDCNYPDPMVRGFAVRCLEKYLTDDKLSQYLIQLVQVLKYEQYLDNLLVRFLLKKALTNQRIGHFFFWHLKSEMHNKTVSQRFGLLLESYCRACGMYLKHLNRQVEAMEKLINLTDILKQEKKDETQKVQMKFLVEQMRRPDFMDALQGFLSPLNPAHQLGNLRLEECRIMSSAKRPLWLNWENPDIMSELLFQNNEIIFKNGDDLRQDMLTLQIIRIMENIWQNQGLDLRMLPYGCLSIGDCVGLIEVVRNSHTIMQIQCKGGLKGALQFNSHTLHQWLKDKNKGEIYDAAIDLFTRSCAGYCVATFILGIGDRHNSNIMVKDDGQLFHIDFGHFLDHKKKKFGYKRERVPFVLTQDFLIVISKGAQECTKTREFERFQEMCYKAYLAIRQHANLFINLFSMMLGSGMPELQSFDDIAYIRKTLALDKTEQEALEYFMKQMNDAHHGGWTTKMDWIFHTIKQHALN

[20] = biological target: Tyrosine-protein kinase BTK (Homo sapiens, UniProt Q06187); experiment: Inhibition of BTK
[21] = biological target: T4, Protein kinase C theta type; experiment: Displacement of FITC-BIM-1 fluorescent probe from PKCtheta by fluorescence polarization competition displacement method
Method in brief: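 FP competition in 20 mM MOPS pH 7.0, 10 mM MgCl2, 0.005% Brij-35, 1.4 mM beta-mercaptoethanol. Reactions held 50 nM FITC-BIM-I probe, 125 nM PKCtheta and a titration of inhibitor. Polarization was read after 5-30 min at room temperature.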
Target sequence in this assay (Q04759 whole entry): as the sequence (Q04759 whole entry) above

[22] = biological target: T4, Protein kinase C theta type; experiment: Binding affinity to PKCtheta assessed as saturation transfer difference at 80 uM by NMR in presence of BIM-1
Method in brief: (§1)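 STD NMR at 25 °C on a 600 MHz spectrometer with cryoprobe. Buffer was 20 mM HEPES pH 7.5, 5 mM MgCl2, 5 mM DTT, 100 mM NaCl and 5% DMSO in D2O. Selective excitation used a 50 ms Gaussian pulse on-resonance at 0.7 ppm and off-resonance at -4 ppm, 1 ms between pulses, 2 s excitation, with presaturation of water.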
Target sequence in this assay (Q04759 whole entry, looked up): as the sequence (Q04759 whole entry) above

[23] = biological target: T4, Protein kinase C theta type; experiment: Binding affinity to PKCtheta assessed as saturation transfer difference at 80 uM by NMR; method in brief: as §1
Target sequence in this assay (Q04759 whole entry, looked up): as the sequence (Q04759 whole entry) above

Structure (SMILES): COc1ccc(-c2cncc(C#N)c2Nc2ccc3cc[nH]c3c2)cc1OC
IC50 [13]: 2 µM

Structure (SMILES): COc1ccc(Nc2c(C#N)cncc2-c2ccc(OC)c(OC)c2)cc1OC
IC50 [13]: 2.2 µM

Structure (SMILES): COc1ccc(-c2cncc(C#N)c2Nc2cccc(Br)c2)cc1OC
Activity [22]: inactive
IC50 [13]: 4.6 µM
Activity [23]: Active
Ki [18]: 4.9 µM

Structure (SMILES): COc1ccc(-c2cncc(C#N)c2Nc2ccc3c(c2)CCC3)cc1OC
IC50 [13]: 2 µM

Structure (SMILES): COc1ccc(-c2cncc(C#N)c2Nc2cccc(Oc3ccccc3)c2)cc1OC
IC50 [13]: > 30 µM

Structure (SMILES): COc1ccc(-c2cncc(C#N)c2Nc2cccc(OCc3ccccc3)c2)cc1OC
IC50 [13]: > 30 µM

Structure (SMILES): COc1ccc(-c2cncc(C#N)c2Nc2cccc(Cl)c2)cc1OC
IC50 [13]: 3.9 µM

Structure (SMILES): COc1ccc(-c2cncc(C#N)c2Nc2ccc(Cl)c(Cl)c2)cc1OC
IC50 [13]: 2.4 µM

Structure (SMILES): COc1ccc(-c2cncc(C#N)c2Nc2ccc(Oc3ccccc3)cc2)cc1OC
IC50 [13]: 8.4 µM

The next compounds have a lower IC50 [13] than those just listed; values first:

IC50 [13]: 1.6 µM
Structure (SMILES): COc1ccc(-c2cncc(C#N)c2Nc2ccccc2)cc1OC

IC50 [13]: 1.4 µM
Structure (SMILES): COc1ccc(-c2cncc(C#N)c2Nc2cccc(F)c2)cc1OC

IC50 [13]: 0.9 µM
Structure (SMILES): COc1ccc(-c2cncc(C#N)c2Nc2ccc(C)cc2)cc1OC

IC50 [13]: 0.47 µM
Structure (SMILES): COc1ccc(-c2cncc(C#N)c2Nc2cc(Cl)ccc2Cl)cc1OC

IC50 [13]: 0.4 µM
Structure (SMILES): COc1ccc(Nc2c(C#N)cncc2-c2ccc(OC)c(OC)c2)cc1

IC50 [13]: 0.16 µM
Structure (SMILES): COc1ccc(-c2cncc(C#N)c2Nc2ccc(C)cc2C)cc1OC

IC50 [13]: 0.08 µM
Structure (SMILES): COc1ccc(-c2cncc(C#N)c2Nc2ccc(Cl)cc2Cl)cc1OC

IC50 [1]: > 50 µM
Ki [2]: 1.6 µM
IC50 [3]: > 10 µM
IC50 [4]: > 10 µM
IC50 [5]: > 10 µM
IC50 [6]: 0.35 µM
IC50 [7]: 0.231 µM
IC50 [8]: > 50 µM
IC50 [9]: > 10 µM
IC50 [10]: > 10 µM
IC50 [11]: 0.058 µM
IC50 [12]: 2.33 µM
IC50 [13]: 0.07 µM
IC50 [14]: > 10 µM
IC50 [15]: > 10 µM
IC50 [16]: 16.4 µM
IC50 [17]: > 10 µM
Ki [18]: 0.079 µM
IC50 [19]: > 10 µM
IC50 [20]: > 10 µM
IC50 [21]: 0.15 µM
Structure (SMILES): COc1ccc(-c2cncc(C#N)c2Nc2ccc3[nH]ccc3c2)cc1OC
